Laboratory results from ChEMBL document CHEMBL1128183, “Hypoxia-selective agents derived from 2-quinoxalinecarbonitrile 1,4-di-N-oxides. 2” (1995).

Tests used:
[1] = Hypoxia cytotoxicity ratio (HCR), calculated by dividing the dose in air by the dose in hypoxia giving 1% control cell survival.; type: functional
Outline: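 Suspension cultures of V79 cells gassed continuously with pure air or nitrogen (30 min pre-gassing, then 2 h exposure), two flasks per dose, DMSO and nitracrine 0.06 μM controls. Clonogenic survival from plating efficiency relative to control after 7-day colony growth; ratio = air dose over hypoxic dose each giving 1% control survival, from dose-response curves.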

V79 = experiment: Concentration giving 1% of control V79 cells survival in hypoxia; type: functional, Cricetulus griseus
Outline: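 V79 Chinese hamster lung fibroblasts, trypsinized from exponential monolayers into suspension (2 × 10^4 cells/mL, EMEM + 10% FBS + 10 mM HEPES), gassed with nitrogen 30 min before and throughout 2 h drug exposure; duplicate flasks per dose. Cells replated, colonies (>64 cells) counted after 7 days at 37 °C; dose-response curve gives micromolar dose for 1% of control survival.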

| SMILES | HCR [1] | Potency (V79) [µM] |
| --- | --- | --- |
| N#Cc1c(NCCCN2CCOCC2)[n+]([O-])c2cc(Cl)ccc2[n+]1[O-] | >125 | 0.8 |
| N#Cc1c(N)[n+]([O-])c2ccccc2[n+]1[O-] | 80 | 30 |
| CCN(CC)CCNc1c(C#N)[n+]([O-])c2cc(C)ccc2[n+]1[O-] | 100 | 3 |
| N#Cc1c[n+]([O-])c2ccc(C(F)(F)F)cc2[n+]1[O-] | 80 | 6 |
| Nc1n[n+]([O-])c2ccccc2[n+]1[O-] [TIRAPAZAMINE] | 75 | 30 |
| N#Cc1c(NCCCN2CCOCC2)[n+]([O-])c2ccc(Cl)cc2[n+]1[O-] | 300 | 2 |
| N#Cc1c(NCCO)[n+]([O-])c2ccc(Cl)cc2[n+]1[O-] | 75 | 4 |
| N#Cc1c[n+]([O-])c2ccc(F)cc2[n+]1[O-] | >50 | 2 |
| CN(C)CCCNc1c(C#N)[n+]([O-])c2cc(F)ccc2[n+]1[O-] | 170 | 0.6 |
| COc1ccc2c(c1)[n+]([O-])c(C#N)c[n+]2[O-] | >200 | 5 |
| Cc1ccc2c(c1)[n+]([O-])c(C#N)c(NCCCN(C)C)[n+]2[O-] | 300 | 1 |
| Cc1c(C#N)[n+]([O-])c2ccccc2[n+]1[O-] | 15 | 10 |
| CN(C)CCCNc1c(C#N)[n+]([O-])c2ccccc2[n+]1[O-] | 300 | 1 |
| Cc1ccc2c(c1)[n+]([O-])c(C#N)c[n+]2[O-] | 200 | 6 |
| N#Cc1c[n+]([O-])c2ccc(-c3ccc([N+](=O)[O-])cc3)cc2[n+]1[O-] | 200 | 0.2 |
| N#Cc1c(N)[n+]([O-])c2cc(F)c(F)cc2[n+]1[O-] | <10 | 1 |
| N#Cc1c(N)[n+]([O-])c2cc(Cl)c(Cl)cc2[n+]1[O-] | 80 | 1 |
| N#Cc1c[n+]([O-])c2cc(F)c(F)cc2[n+]1[O-] | 5 | 0.3 |
| N#Cc1c[n+]([O-])c2ccccc2[n+]1[O-] | >100 | 5 |
| N#Cc1c(N)[n+]([O-])c2ccc(-c3ccc([N+](=O)[O-])cc3)cc2[n+]1[O-] | 15 | 4 |

| SMILES | HCR [1] | Potency (V79) [µM] |
| --- | --- | --- |
| CCN(CC)CCNc1c(C#N)[n+]([O-])c2cc(C(F)(F)F)ccc2[n+]1[O-] | 50 | 0.6 |
| COc1cc2c(cc1Cl)[n+]([O-])cc(C#N)[n+]2[O-] | >50 | 0.4 |
| CN(C)CCCNc1c(C#N)[n+]([O-])c2cc(Cl)ccc2[n+]1[O-] | 250 | 0.4 |
| COc1cc2c(cc1Cl)[n+]([O-])c(N)c(C#N)[n+]2[O-] | <10 | 10 |
| CN(CCCNc1c(C#N)[n+]([O-])c2cc(Cl)ccc2[n+]1[O-])CCCNc1c(C#N)[n+]([O-])c2cc(Cl)ccc2[n+]1[O-] | 10 | 0.7 |
| CCN(CC)CCNc1c(C#N)[n+]([O-])c2cc(Cl)ccc2[n+]1[O-] | 40 | 0.5 |
| N#Cc1c(N)[n+]([O-])c2ccc(Cl)cc2[n+]1[O-] | 150 | 9 |
| N#Cc1c(N)[n+]([O-])c2ccc(F)cc2[n+]1[O-] | 100 | 15 |
| Cc1cc2c(cc1C)[n+]([O-])c(C#N)c[n+]2[O-] | >7 | 14 |
| N#Cc1c(N)[n+]([O-])c2ccc(C(F)(F)F)cc2[n+]1[O-] | 75 | 7 |
| CN(C)CCNc1c(C#N)[n+]([O-])c2cc(Cl)ccc2[n+]1[O-] | 100 | 0.3 |
| COc1ccc2c(c1)[n+]([O-])c(C#N)c(NCCCN(C)C)[n+]2[O-] | 200 | 2 |
| CCN(CC)CCNc1c(C#N)[n+]([O-])c2cc(OC)ccc2[n+]1[O-] | 100 | 1 |
| COc1ccc2c(c1)[n+]([O-])c(C#N)c(N)[n+]2[O-] | >10 | 30 |
| CN(C)CCCNc1c(C#N)[n+]([O-])c2cc(C(F)(F)F)ccc2[n+]1[O-] | 340 | 0.3 |
| CCN(CC)CCNc1c(C#N)[n+]([O-])c2cc(F)ccc2[n+]1[O-] | 75 | 0.4 |
| N#Cc1c[n+]([O-])c2cc(Cl)c(Cl)cc2[n+]1[O-] | 10 | 0.7 |
| CCN(CC)CCNc1c(C#N)[n+]([O-])c2ccccc2[n+]1[O-] | 120 | 0.9 |
| N#Cc1c(NCCCn2ccnc2)[n+]([O-])c2ccc(Cl)cc2[n+]1[O-] | >50 | 2 |
| N#Cc1c[n+]([O-])c2ccc(Cl)cc2[n+]1[O-] | 30 | 3 |
